From publication PMC9073653 (RSC Advances, 2019) come the findings set out here.

The structures appear in SMILES notation. Where only a bound is given, the exact number is not on record here.

One test has as its system human fibroblasts (HAF). Nature of the test: SRB cytotoxicity assay, human fibroblasts HAF. Format: cell-based. The settings on record: Fibroblast, 96 h, read-out: IC50 HAF.
The next test concerns PC3 cells. The test can be described thus: SRB antiproliferative assay, PC3. Format: cell-based, human. The settings on record: in PC3 cells.
Test [1] deals with DU145 cells. The test can be described thus: SRB antiproliferative assay, DU145. Format: cell-based, human. The settings on record: in DU145 cells.
The test system of test [2] is DU145 cells. The test can be described thus: Wound healing migration assay. The settings on record: 10 μM, 24 h. Format: cell-based, human.
Test [3] deals with PARP and CL.PARP in DU145 cells. Nature of the test: Western blot of PARP and cleaved PARP. Format: cell-based, human.
For test [4], the system named is DU145, PC3 and PC3M cell lines. Nature of the test: SRB antiproliferative assay, CRPC cell lines together. In kind it is cell-based, human. The settings on record: across DU145, PC3 and PC3M.
The subject of the next test is LNCaP cells. Nature of the test: SRB antiproliferative assay, LNCaP. The settings on record: Homo sapiens, read-out: IC50 LNCaP. Format: cell-based. Summed up: (§1)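 AR-positive human prostate cancer line, tested in vitro for antiproliferative activity by sulforhodamine B (SRB) staining, with IC50 as the read-out.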
Test [5] has as its system DU145 cells. Nature of the test: Cell cycle analysis by PI staining and flow cytometry. Format: cell-based, human. The settings on record: 10 μM, 24 h, control 9.66%.
Test [6] concerns DU145 cells. Nature of the test: Transwell migration assay. In kind it is cell-based, human. Conditions: 10 μM, 24 h.
In the next test the test system is 22RV1 cells. Nature of the test: SRB antiproliferative assay, 22RV1. The settings on record: Homo sapiens, 22Rv1, read-out: IC50 22RV1. In kind it is cell-based. In a few lines: as §1

For the compound `C[C@]1([N+](=O)[O-])C(=O)c2ccccc2O[C@@H]1CC(=O)NNc1nc2ccccc2s1` [Compound 26], in the test on human fibroblasts (HAF), the IC50 was more than 100 µM. Consider `C[C@]1([N+](=O)[O-])C(=O)c2ccccc2O[C@@H]1CC(=O)NC12CC3CC(CC(C3)C1)C2` [Compound 19], for which, in the test on human fibroblasts (HAF), the IC50 was more than 100 µM. Also, the figures for the “more potent antiproliferative activity than cisplatin” value in the test with PC3 cells and in the test with DU145 cells [1] were 5.9 fold and 1.6 fold, respectively. As for `C[C@]1([N+](=O)[O-])C(=O)c2cc(F)ccc2O[C@@H]1CC(=O)NC12CC3CC(CC(C3)C1)C2` [Compound 36], the “cell migration ability, wound healing” value in the test on DU145 cells [2] is listed as “notably inhibited”. Also, the “expression of PARP and CL.PARP” value in test [3] is reported as “promote the PARP to CL. PARP”. For the same compound, the “times more potent than the positive compound cisplatin” value in test [4] is given as 2.3–19.4 times. The half-inhibitory concentration (IC50) in the test on human fibroblasts (HAF) was more than 100 µM; in the test with LNCaP cells, 4.4 µM; in the test with 22RV1 cells it was 7.43 µM. In addition, the “percentage of G2/M phase cells” value with DU145 cells [5] was 0%. For the same compound, in the test on DU145 cells [6], the “migration rate in comparison with control” value is 23.94%. Consider `C[C@]1([N+](=O)[O-])C(=O)c2c(F)cccc2O[C@@H]1CC(=O)NC12CC3CC(CC(C3)C1)C2` [Compound 41], for which the half-inhibitory concentration (IC50) in the test on human fibroblasts (HAF) is more than 100 µM. As for `C[C@]1([N+](=O)[O-])C(=O)c2ccccc2O[C@@H]1CC(=O)Nc1ccccc1` [Compound 20], the IC50 in the test on human fibroblasts (HAF) is more than 100 µM. Regarding `CCCCCCCCNC(=O)C[C@H]1Oc2ccccc2C(=O)[C@]1(C)[N+](=O)[O-]` [Compound 17], in the test with human fibroblasts (HAF), the half-inhibitory concentration (IC50) is more than 100 µM. The same measure, in the same setting: the value for `C[C@]1([N+](=O)[O-])C(=O)c2cccc(F)c2O[C@@H]1CC(=O)NC12CC3CC(CC(C3)C1)C2` [Compound 43] was more than 100 µM; that for `CN(C(=O)C[C@H]1Oc2ccccc2C(=O)[C@]1(C)[N+](=O)[O-])C1CCCCC1` [Compound 27] was more than 100 µM. Consider `CCNC(=O)C[C@H]1Oc2ccccc2C(=O)[C@]1(C)[N+](=O)[O-]` [Compound 13], for which the IC50 with human fibroblasts (HAF) is more than 100 µM.

Take `C[C@]1([N+](=O)[O-])C(=O)c2ccccc2O[C@@H]1CC(N)=O` [Compound 11]: the IC50 in the test with human fibroblasts (HAF) is more than 100 µM. On the same count and under the same terms, the value for `CC[C@]1([N+](=O)[O-])C(=O)c2ccccc2O[C@@H]1CC(=O)NC1CCCCC1` [Compound 34] was more than 100 µM. As to `CN(C)C(=O)C[C@H]1Oc2ccccc2C(=O)[C@]1(C)[N+](=O)[O-]` [Compound 28], in the test on human fibroblasts (HAF), the IC50 was more than 100 µM.

Regarding `C[C@]1([N+](=O)[O-])C(=O)c2cc(Cl)ccc2O[C@@H]1CC(=O)NC12CC3CC(CC(C3)C1)C2` [Compound 37], in the test on human fibroblasts (HAF), the IC50 is more than 100 µM.

As for `C[C@]1([N+](=O)[O-])C(=O)c2ccccc2O[C@@H]1CC(=O)NC1CCCC1` [Compound 29], the IC50 in the test on human fibroblasts (HAF) is more than 100 µM. On the same count and under the same terms, the value for `C[C@]1(N)C(=O)c2cc(F)ccc2O[C@@H]1CC(=O)NC12CC3CC(CC(C3)C1)C2` [Compound 44] was more than 100 µM; that for `C[C@]1([N+](=O)[O-])C(=O)c2ccc(F)cc2O[C@@H]1CC(=O)NC12CC3CC(CC(C3)C1)C2` [Compound 42] was more than 100 µM; that for `CC(C)(C)NC(=O)C[C@H]1Oc2ccccc2C(=O)[C@]1(C)[N+](=O)[O-]` [Compound 16] was more than 100 µM. Take `C[C@]1([N+](=O)[O-])C(=O)c2ccccc2O[C@@H]1CC(=O)Nc1ccc2[nH]ccc2c1` [Compound 24]: the IC50 in the test with human fibroblasts (HAF) is more than 100 µM. The same measure, in the same setting: to `C[C@]1([N+](=O)[O-])C(=O)c2ccccc2O[C@@H]1CC(=O)Nc1ncccn1` [Compound 23] belongs more than 100 µM; to `C[C@]1([N+](=O)[O-])C(=O)c2ccccc2O[C@@H]1CC(=O)NCc1ccccc1` [Compound 21], more than 100 µM; to `C[C@]1([N+](=O)[O-])C(=O)c2ccccc2O[C@@H]1CC(=O)NC1CCCCC1` [Compound 18], more than 100 µM. Same read-out and setting: the value for `C[C@]1([N+](=O)[O-])C(=O)c2cc(C(F)(F)F)ccc2O[C@@H]1CC(=O)NC12CC3CC(CC(C3)C1)C2` [Compound 35] was more than 100 µM.

Regarding `C[C@]1([N+](=O)[O-])C(=O)c2ccccc2O[C@@H]1CC(=O)NCC1CCCCC1` [Compound 31], the IC50 in the test with human fibroblasts (HAF) is more than 100 µM. As to `CCCCNC(=O)C[C@H]1Oc2ccccc2C(=O)[C@]1(C)[N+](=O)[O-]` [Compound 15], the 50% inhibitory concentration (IC50) in the test with human fibroblasts (HAF) was more than 100 µM. As for `CNC(=O)C[C@H]1Oc2ccccc2C(=O)[C@]1(C)[N+](=O)[O-]` [Compound 12], the IC50 in the test on human fibroblasts (HAF) was more than 100 µM. Regarding `C[C@]1([N+](=O)[O-])C(=O)c2cc(Br)ccc2O[C@@H]1CC(=O)NC12CC3CC(CC(C3)C1)C2` [Compound 38], the 50% inhibitory concentration (IC50) with human fibroblasts (HAF) came to 3.67 ± 0.56 µM.

For `CC[C@]1([N+](=O)[O-])C(=O)c2ccccc2O[C@@H]1CC(=O)NC12CC3CC(CC(C3)C1)C2` [Compound 33], the IC50 with human fibroblasts (HAF) was more than 100 µM. `C[C@]1([N+](=O)[O-])C(=O)c2ccccc2O[C@@H]1CC(=O)OCc1ccccc1` [Compound 10]: the IC50 with human fibroblasts (HAF) is more than 100 µM. As to `C#CCOC(=O)C[C@H]1Oc2ccccc2C(=O)[C@]1(C)[N+](=O)[O-]` [Compound 6], in the test with human fibroblasts (HAF), the IC50 was more than 100 µM. Same read-out and setting: to `C#CCNC(=O)C[C@H]1Oc2ccccc2C(=O)[C@]1(C)[N+](=O)[O-]` [Compound 14] belongs more than 100 µM; to `COc1ccc2c(c1)C(=O)[C@](C)([N+](=O)[O-])[C@@H](CC(=O)NC13CC4CC(CC(C4)C1)C3)O2` [Compound 40], more than 100 µM.

Turning to `CC(=O)O[C@@]12CO[C@@H]1C[C@H](O)[C@@]1(C)C(=O)[C@H](O)C3=C(C)[C@@H](OC(=O)[C@H](O)[C@@H](NC(=O)OC(C)(C)C)c4ccccc4)C[C@@](O)([C@@H](OC(=O)c4ccccc4)[C@H]21)C3(C)C` [Docetaxel, reference compound], in the test with human fibroblasts (HAF), the IC50 was found to be 0.157 ± 0.031 µM.

`C[C@]1([N+](=O)[O-])C(=O)c2ccccc2O[C@@H]1CC(=O)Nc1nccs1` [Compound 22]: the IC50 in the test on human fibroblasts (HAF) was more than 100 µM.

`CC12CC3CC(C)(C1)CC(NC(=O)C[C@H]1Oc4ccccc4C(=O)[C@]1(C)[N+](=O)[O-])(C3)C2` [Compound 32]: the concentration for half-maximal inhibition (IC50) in the test on human fibroblasts (HAF) was more than 100 µM.
